Experiments:
Rat [1] = test: concentration in liver after dosing; conditions: 0.5 h; dosed: Potassium Perfluorobutane Sulfonate; 20 mg/kg; oral; Female; Harlan Sprague Dawley
Rat [2] = test: concentration in brain after dosing; conditions: 0.5 h; dosed: Potassium Perfluorobutane Sulfonate; 20 mg/kg; oral; Male; Harlan Sprague Dawley
Rat [3] = test: concentration in liver after dosing; conditions: 0.5 h; dosed: Potassium Perfluorobutane Sulfonate; 20 mg/kg; oral; Female; Harlan Sprague Dawley; remark: listed apart in the source
Rat [4] = test: concentration in liver after dosing; conditions: 1 h; dosed: Potassium Perfluorobutane Sulfonate; 20 mg/kg; oral; Female; Harlan Sprague Dawley
Rat [5] = test: concentration in kidney after dosing; conditions: 3 h; dosed: Potassium Perfluorobutane Sulfonate; 20 mg/kg; oral; Male; Harlan Sprague Dawley
Rat [6] = test: concentration in plasma after dosing; conditions: 1.5 h; dosed: Potassium Perfluorobutane Sulfonate; 4 mg/kg; iv; Male; F344
Rat [7] = test: concentration in plasma after dosing; conditions: 1 h; dosed: Potassium Perfluorobutane Sulfonate; 4 mg/kg; iv; Female; Harlan Sprague-Dawley
Rat [8] = test: concentration in plasma after dosing; conditions: dosed: Potassium Perfluorobutane Sulfonate, 4 mg/kg, oral, Male, Harlan Sprague Dawley
Rat [9] = test: concentration in kidney after dosing; conditions: 0.5 h; dosed: Potassium Perfluorobutane Sulfonate; 20 mg/kg; oral; Male; Harlan Sprague Dawley
rat [10] = conditions: dosed: benzo[a]pyrene, 1 mg/kg, iv, male, Sprague Dawley
rat [11] = conditions: dosed: benzo[a]pyrene, 1 mg/kg, iv, male, Sprague Dawley; remark: listed apart in the source
Mouse [12] = test: concentration in plasma after dosing; conditions: 0.25 h; dosed: 2-Hydroxy-4-methoxybenzophenone; 500 mg/kg; oral; Female; B6C3F1
Mouse [13] = test: concentration in plasma after dosing; conditions: dosed: 2-Hydroxy-4-methoxybenzophenone, 100 mg/kg, oral, Male, B6C3F1
Mouse [14] = test: concentration in plasma after dosing; conditions: 2 h; dosed: 2-Hydroxy-4-methoxybenzophenone; 500 mg/kg; oral; Female; B6C3F1
Mouse [15] = test: concentration in plasma after dosing; conditions: 2.5 min; dosed: 2-Hydroxy-4-methoxybenzophenone; 250 mg/kg; oral; Male; B6C3F1
Rat [16] = test: concentration in plasma after dosing; conditions: dosed: 2-Hydroxy-4-methoxybenzophenone, 250 mg/kg, oral, Female, F344
Rat [17] = test: concentration in plasma after dosing; conditions: dosed: 2-Hydroxy-4-methoxybenzophenone, 250 mg/kg, oral, Male, F344
Mouse [18] = test: concentration in plasma after dosing; conditions: 2 h; dosed: 2-Hydroxy-4-methoxybenzophenone; 250 mg/kg; oral; Male; B6C3F1
Rat [19] = test: concentration in kidney after dosing; conditions: 6 h; dosed: Perfluorooctanoic acid; 80 mg/kg; oral; Female; Harlan Sprague Dawley
Rat [20] = test: concentration in kidney after dosing; conditions: 3 h; dosed: Perfluorooctanoic acid; 80 mg/kg; oral; Female; Harlan Sprague Dawley
Rat [21] = test: concentration in liver after dosing; conditions: 3 h; dosed: Fluorotelomer alcohol 8+2; 80 mg/kg; oral; Female; Harlan Sprague Dawley
Rat [22] = test: concentration in brain after dosing; conditions: 6 h; dosed: Perfluorooctanoic acid; 12 mg/kg; oral; Male; Harlan Sprague Dawley
Rat [23] = test: concentration in kidney after dosing; conditions: 0.5 h; dosed: Fluorotelomer alcohol 8+2; 80 mg/kg; oral; Female; Harlan Sprague Dawley
Rat [24] = test: concentration in plasma after dosing; conditions: 0.5 h; dosed: Nitrite; 40 mg/kg; oral; Female; F344
Rat [25] = test: concentration in plasma after dosing; conditions: 0.5 h; dosed: Nitrite; 80 mg/kg; oral; Female; F344
Rat [26] = test: concentration in plasma after dosing; conditions: dosed: Nitrite, 20 mg/kg, iv, Male, F344
human = test: concentration in expired air after dosing; conditions: dosed: methyl tert-butyl ether, 15 mg, oral, male
Method in brief: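 A PubMed search, classifier screening and manual review identified published in vivo toxicokinetic studies, which together with two structured collections supplied concentration-versus-time and amount-versus-time points. Points were mostly digitised from plot screenshots with WebPlotDigitizer, otherwise copied from tables. Dose, route, subject details and medium were hand-curated from each paper, and sampling and analytical methods are those of the sources, often unreported.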

O=S(=O)([O-])C(F)(F)C(F)(F)C(F)(F)C(F)(F)F.[K+] [Potassium Perfluorobutane Sulfonate]
Conditions | concentration in brain [ng/g] | concentration in kidney [ng/g] | concentration in liver [ng/g] | concentration in plasma [ng/mL]
Rat [1] | – | – | 48000 | –
Rat [2] | 518 | – | – | –
Rat [3] | – | – | 51300 | –
Rat [4] | – | – | 30300 | –
Rat [5] | – | 20700 | – | –
Rat [6] | – | – | – | 1850
Rat [7] | – | – | – | 3410
Rat [9] | – | 9690 | – | –

Rat [8]
Conditions | concentration in plasma [ng/mL]
1 h | 14800
24 h | 603

c1ccc2c(c1)cc1ccc3cccc4ccc2c1c34 [benzo[a]pyrene]
Conditions | amount in bile after dosing, 1.003 h [ng] | amount in bile after dosing, 3.009 h [ng] | amount in bile after dosing, 5.994 h [ng] | amount in bile after dosing, 24 h [ng] | amount in urine after dosing, 2.991 h [ng] | amount in urine after dosing, 6.006 h [ng] | amount in urine after dosing, 24 h [ng]
rat [10] | – | – | – | – | 1.11 | 1.15 | 1.15
rat [11] | 7.16 | 20.1 | 22.9 | 26.4 | – | – | –

COc1ccc(C(=O)c2ccccc2)c(O)c1 [2-Hydroxy-4-methoxybenzophenone]
Conditions | concentration in plasma [ng/mL]
Mouse [12] | 411
Mouse [14] | 4310
Mouse [15] | 22
Mouse [18] | 34

concentration in plasma [ng/mL]
Conditions | 0.25 h | 2 h | 2.5 min | 3 h | 4 h | 10 min
Mouse [13] | 113 | 24.1 | 84.8 | 18.6 | – | 27.8
Rat [16] | 56.9 | – | – | – | 26.2 | –
Rat [17] | 318 | – | – | – | 48.1 | –

O=C(O)C(F)(F)C(F)(F)C(F)(F)C(F)(F)C(F)(F)C(F)(F)C(F)(F)F [Perfluorooctanoic acid]
Conditions | concentration in brain [ng/g] | concentration in kidney [ng/g] | concentration in liver [ng/g]
Rat [19] | – | 178000 | –
Rat [20] | – | 321000 | –
Rat [21] | – | – | 2300
Rat [22] | 1290 | – | –
Rat [23] | – | 360 | –

O=N[O-] [Nitrite]
Conditions | concentration in plasma [ng/mL]
Rat [24] | 6500
Rat [25] | 8900

Rat [26]
Conditions | concentration in plasma [ng/mL]
0.75 h | 3400
2 min | 14300

CC(C)(C)O [tert-butyl alcohol]
human
Conditions | concentration in expired air [nM]
0.163 h | 1.334
0.3286 h | 2.062
0.5019 h | 2.062
0.6649 h | 2.197
0.8305 h | 1.982
0.9909 h | 1.774
1.501 h | 1.665
1.995 h | 1.562
2.994 h | 1.49
3.99 h | 1.323
4.991 h | 1.366
5.99 h | 1.242

— EPA's CvTdb concentration-time database
